Experimental data: ChEMBL document CHEMBL2177062, “Bile acid-based 1,2,4-trioxanes: synthesis and antimalarial assessment” (J Med Chem, 2012)
Activity calls are given as the source filed them. The calls are words filed in the database; no cut-off is given here.

Tested on: Plasmodium yoelii nigeriensis
Assay: Antimalarial activity in multidrug-resistant Plasmodium yoelii nigeriensis infected Swiss mouse assessed as disease cure at 96 mg/kg, po two devided dose daily for 4 days by 28 day survival assay
Assay type: functional
Procedure, shortened: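 Swiss mice of either sex (20 2 g) inoculated ip with 1 × 10⁶ MDR P. yoelii nigeriensis (chloroquine-, mefloquine-, halofantrine-resistant) parasites on day 0. Five mice per dose. Oral dosing in groundnut oil (0.1 mL per dose) from day 0 to 3, as two divided doses daily. Thin blood smears on day 4, then twice weekly to day 28. Mice without patent infection by day 28 scored cured; % protection = fraction of mice cured. β-arteether as positive control.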

Q: How did the Activity turn out when `C=C(c1ccc(Cl)cc1)[C@@H]1CO[C@@]2(CC[C@@]3(C)[C@H](CC[C@@H]4[C@@H]3CC[C@]3(C)[C@@H]([C@H](C)CCC(=O)OC)CC[C@@H]43)C2)OO1` (relative stereo; form 1) was run?
A: inactive

Q: With `C=C(c1ccc(F)cc1)[C@@H]1CO[C@@]2(CC[C@@]3(C)[C@H](CC[C@@H]4[C@@H]3CC[C@]3(C)[C@@H]([C@H](C)CCC(=O)OC)CC[C@@H]43)C2)OO1` (relative stereo; form 2) as the compound, how does the Activity read?
A: inactive

Q: For `C=C(c1ccc(F)cc1)[C@@H]1CO[C@@]2(CC[C@@]3(C)[C@H](CC[C@@H]4[C@@H]3CC[C@]3(C)[C@@H](O)CC[C@@H]43)C2)OO1` (relative stereo; form 1), which Activity is on record?
A: inactive

Q: `C=C(c1ccccc1)[C@@H]1CO[C@@]2(CC[C@@]3(C)[C@H](CC[C@@H]4[C@@H]3CC[C@]3(C)[C@@H]([C@H](C)C(C)=O)CC[C@@H]43)C2)OO1` (relative stereo; form 1) was tested. Which Activity did it give?
A: inactive

Q: How did the Activity turn out when `C=C(c1ccc(Cl)cc1)[C@@H]1CO[C@@]2(CC[C@@]3(C)[C@H](CC[C@@H]4[C@@H]3CC[C@]3(C)[C@@H]([C@H](C)C(C)=O)CC[C@@H]43)C2)OO1` (relative stereo; form 2) was run?
A: inactive

Q: `C=C(c1ccccc1)[C@@H]1CO[C@@]2(CC[C@@]3(C)[C@H](CC[C@@H]4[C@@H]3CC[C@]3(C)[C@@H](C(C)=O)CC[C@@H]43)C2)OO1` (relative stereo; form 1) was tested. Which Activity did it give?
A: inactive

Q: Which Activity does the source give for `C=C(c1ccc(Cl)cc1)[C@@H]1CO[C@@]2(CC[C@@]3(C)[C@H](CC[C@@H]4[C@@H]3CC[C@]3(C)[C@@H]([C@H](C)CCC(=O)OC)CC[C@@H]43)C2)OO1` (relative stereo; form 2) here?
A: inactive

Q: `C=C(c1ccc(Br)cc1)[C@@H]1CO[C@@]2(CC[C@@]3(C)[C@H](CC[C@@H]4[C@@H]3CC[C@]3(C)[C@@H](C(C)=O)CC[C@@H]43)C2)OO1` (relative stereo; form 2) was tested. Which Activity did it give?
A: inactive

Q: Which Activity does the source give for `C=C(c1ccccc1)[C@@H]1CO[C@@]2(CC[C@@]3(C)[C@H](CC[C@@H]4[C@@H]3CC[C@]3(C)[C@@H](O)CC[C@@H]43)C2)OO1` (relative stereo; form 1) here?
A: inactive

Q: Which Activity does the source give for `C=C(c1ccccc1)[C@@H]1CO[C@@]2(CC[C@@]3(C)[C@H](CC[C@@H]4[C@@H]3CC[C@]3(C)[C@@H]([C@H](C)CCC(=O)OC)CC[C@@H]43)C2)OO1` (relative stereo; form 2) here?
A: inactive

Q: With `C=C(c1ccc(Br)cc1)[C@@H]1CO[C@@]2(CC[C@@]3(C)[C@H](CC[C@@H]4[C@@H]3CC[C@]3(C)[C@@H]([C@H](C)C(C)=O)CC[C@@H]43)C2)OO1` (relative stereo; form 1) as the compound, how does the Activity read?
A: inactive

Q: For `C=C(c1ccc(Cl)cc1)[C@@H]1CO[C@@]2(CC[C@@]3(C)[C@H](CC[C@@H]4[C@@H]3CC[C@]3(C)[C@@H](C(C)=O)CC[C@@H]43)C2)OO1` (relative stereo; form 1), which Activity is on record?
A: inactive

Q: How did the Activity turn out when `C=C(c1ccc(Cl)cc1)[C@@H]1CO[C@@]2(CC[C@@]3(C)[C@H](CC[C@@H]4[C@@H]3CC[C@]3(C)[C@@H]([C@H](C)C(C)=O)CC[C@@H]43)C2)OO1` (relative stereo; form 1) was run?
A: inactive

Q: For `C=C(c1ccc(Br)cc1)[C@@H]1CO[C@@]2(CC[C@@]3(C)[C@H](CC[C@@H]4[C@@H]3CC[C@]3(C)[C@@H]([C@H](C)CCC(=O)OC)CC[C@@H]43)C2)OO1` (relative stereo; form 1), which Activity is on record?
A: inactive

Q: For `C=C(c1ccc(F)cc1)[C@@H]1CO[C@@]2(CC[C@@]3(C)[C@H](CC[C@@H]4[C@@H]3CC[C@]3(C)[C@@H]([C@H](C)C(C)=O)CC[C@@H]43)C2)OO1` (relative stereo; form 1), which Activity is on record?
A: inactive

Q: How did the Activity turn out when `C=C(c1ccc(F)cc1)[C@@H]1CO[C@@]2(CC[C@@]3(C)[C@H](CC[C@@H]4[C@@H]3CC[C@]3(C)[C@@H]([C@H](C)CCC(=O)OC)CC[C@@H]43)C2)OO1` (relative stereo; form 1) was run?
A: inactive

Q: Which Activity does the source give for `C=C(c1ccccc1)[C@@H]1CO[C@@]2(CC[C@@]3(C)[C@H](CC[C@@H]4[C@@H]3CC[C@]3(C)[C@@H]([C@H](C)CCC(=O)OC)CC[C@@H]43)C2)OO1` (relative stereo; form 1) here?
A: inactive
